Screening data as filed in PubChem.
An excerpt weighted towards active compounds, which were near 3.3% of everything screened.
UHRF1 binding: blocks human UHRF1 binding to methylated DNA; UHRF1 binding to methylated oligo, TR-FRET; AID 687016; hit rate 0.75% among 370,000; inhibition, % at 4.4 µM; in the data active = inhibition above about 21%;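 note: UHRF1 SRA domain binding a hemimethylated CpG hairpin DNA probe; 0% = median of test compound wells and 100% = reference inhibitor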
MBD2 DNA inh: blocks human MBD2 binding to methylated DNA. TR-FRET, MBD2 binding to methylated oligonucleotide. inhibition, % at 4.4 µM. hit rate 0.31% among 370,000. AID 686964; in the data active = inhibition above about 13%
Target sequence (Q9UBB5 whole entry, looked up): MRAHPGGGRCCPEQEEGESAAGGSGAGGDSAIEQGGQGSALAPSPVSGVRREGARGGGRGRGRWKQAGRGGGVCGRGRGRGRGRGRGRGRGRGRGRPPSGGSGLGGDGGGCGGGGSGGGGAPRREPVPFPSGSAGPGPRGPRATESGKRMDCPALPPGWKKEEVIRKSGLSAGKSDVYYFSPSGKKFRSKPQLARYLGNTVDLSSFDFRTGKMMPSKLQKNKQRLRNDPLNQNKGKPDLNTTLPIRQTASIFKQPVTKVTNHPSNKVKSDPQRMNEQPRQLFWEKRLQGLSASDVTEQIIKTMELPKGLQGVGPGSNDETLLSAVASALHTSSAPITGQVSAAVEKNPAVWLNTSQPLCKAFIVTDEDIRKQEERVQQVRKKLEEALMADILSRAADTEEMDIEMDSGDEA
LEDGF integ inh: blocks HIV-1 LEDGF/p75-dependent DNA integration. TR-FRET IN-LEDGF/p75 DNA integration, Eu/Cy5. inhibition, % at 3.7 µM. hit rate 0.64% among 370,000;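 active = inhibition above the screen-wide mean plus 3 SD, cut at about 13% in these data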;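 note: signal is the Cy5 over europium emission ratio at 671 and 618 nm; 0% = plate median of compound wells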
SIAE primary: blocks human sialic acid acetylesterase | hit rate 0.69% among 370,000 | Q9HAT2 | SIAE FP-Rh probe binding, fluorescence polarization | inhibition, % at 9.66 µM;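 active = inhibition above a cutoff: mean of compounds within the control limits plus 3 SD of those, cut at about 17% in these data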;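 note: 0% = plate median of compound wells and 100% = probe without SIAE protein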
PRMT1 inh: blocks human protein arginine methyltransferase 1; Q99873; recombinant PRMT1, activity-based probe fluorescence polarization; inhibition, % at 2.79 µM; hit rate 1.3% among 370,000; AID 652257;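 active = inhibition above about 21% made by adding two undisclosed values, limit read from the data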
TDP2 inh: blocks human TDP2 phosphodiesterase activity. recombinant TDP2, T5PNP hydrolysis, p-nitrophenol absorbance 415 nm. inhibition, % at 12.8 µM. O95551. hit rate 0.34% among 370,000. AID 720702;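 active = inhibition above the mean of all tested compounds plus 3 SD, set per campaign, cut at about 25% in these data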;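 note: 0% = DMSO with enzyme and 100% = buffer with substrate but no TDP2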
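Material: recombinant human TDP2; quantity: TDP2 enzyme at 120 nM final; medium: Tris-HCl pH 7.5 with MgCl2; compound: single concentration, 12.8 µM nominal, with 1% DMSO; incubation: 2 h enzyme incubation at 37 °C; signal: epi absorbance; measure: percent inhibition; benchmarks: high control without enzyme, low control DMSO plus TDP2; repeats: singlicate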
SIAE confirm: human SIAE inhibition, confirmation | shares compounds with SIAE primary | SIAE FP-Rh activity-based probe, fluorescence polarization | inhibition, % at 9.66 µM | hit rate 13% among 2,300 | AID 1117263;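 active = mean inhibition of the replicates above the hit cutoff set in the primary screen, cut at about 17% in these data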;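 note: 0% = SIAE with DMSO and probe and 100% = probe without SIAE; inhibitors lower polarization as more probe stays unbound to SIAE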
An asterisk follows results filed as active; . = no result given; + = active, no number.

SMILES	UHRF1 binding	MBD2 DNA inh	LEDGF integ inh	SIAE primary	PRMT1 inh	TDP2 inh	SIAE confirm
O=C(O)CN1CCN(Cc2ccccc2)C1=O	0	1	-1	-1	0	-3	.
S=C(NNc1ccnc2cc(Cl)ccc12)Nc1ccccc1Cl	-5	-5	0	24*	9	-2	20*
CCN(CC)c1ccc(/C=N/NC(=O)c2c[nH]c3ccccc23)cc1	-4	-3	-5	24*	2	8	17
COc1ccc(N(CC(=O)NC2CCCC2)C(=O)Cn2nnc(-c3ccc(C)o3)n2)cc1	5	8	1	18*	16	-9	-2
CCOC(=O)N1CCN(C(=O)CSc2ncccn2)CC1	3	-1	-1	19*	-1	-2	0
COc1ccccc1-n1c(=O)c2c3c(sc2n2c(=S)[nH]nc12)CCC3	-1	3	0	18*	4	-2	4
CCOC(=O)C1CCCN(C(=O)C2COc3ccccc3O2)C1 (stereo not drawn)	1	3	1	108*	9	9	9
COc1cc(C(=O)Nc2ccc(N3CCN(C(=O)c4ccc(C)cc4)CC3)cc2)cc(OC)c1OC	0	-3	4	21*	2	0	6
CCOC(=O)CCCCC(=O)c1[nH]c(=O)[nH]c1C[n+]1ccc(C)cc1	-3	-4	8	4	-2	9	.
COc1cc(N=Nc2cccc(S(N)(=O)=O)c2)c2ccccc2c1N	-7	-12	3	26*	-8	1	-2
COC(=O)[C@H](CC(C)C)N(Cc1cn(Cc2ccccc2)nn1)S(=O)(=O)c1ccc(F)cc1Br	15	3	0	-6	3	-5	.
CCN(CCn1cccn1)C(=O)c1cc(COc2c(F)cccc2F)on1	-1	0	-3	46*	-2	0	1
CN(CC(=O)Nc1c(Cl)cccc1Cl)C(=O)CCC(=O)c1ccccc1	10	9	2	3	-3	-9	.
O=C(COc1ccc(Cl)cc1Cl)N1CCCCCC1	0	-4	0	18*	-2	-7	-3
CC(C)(C)c1cc(C(=O)C[n+]2ccc(C(=O)NCCCO)cc2)cc(C(C)(C)C)c1O	-1	-2	6	18*	-4	7	0
CCN(CC)c1ccc(/C=N/N2CCN(Cc3ccccc3Cl)CC2)c(O)c1	0	1	4	22*	-5	-10	4
COc1ccccc1N1CCN(S(=O)(=O)c2ccc3c(c2)NC(=O)C(C)C(=O)N3)CC1 (stereo not drawn)	3	3	3	-4	7	-12	.
COC(=O)[C@]12C=CCN1[C@@H](c1ccc(C(F)(F)F)cc1)c1c(c3ccccc3n1S(=O)(=O)c1ccc(C)cc1)C2	-1	-5	-4	-11	5	2	.
COc1ccc(OC)c(Nc2nc(-c3cccs3)cs2)c1	-3	0	0	20*	3	-1	2
O=C(N/N=C/C1CC=CCC1)c1cc2ccccc2cc1O (stereo not drawn)	-2	-1	-1	19*	0	2	8
COc1ccc(/C(C)=N/OCC(=O)N=Nc2c(O)[nH]c3ccccc23)cc1	-1	0	1	21*	-1	7	0
CCOc1ccc(CCNC(=O)Cc2ccccc2)cc1OCC	-1	3	4	1	2	12	.
O=C(NCCc1c[nH]c2ccccc12)OCc1cn(-c2ccccc2Cl)nn1	0	4	-3	0	5	8	.
Cc1ccc(NC(=S)NC2CC3CCCC(C2)N3Cc2ccco2)cc1 (stereo not drawn)	1	5	3	26*	-1	-7	3
Cc1ccccc1C1C(C#N)=C(N)N(N(C)C)C2=C1C(=O)CC(C)(C)C2 (stereo not drawn)	2	7	5	4	-1	-2	.
SMILES	UHRF1 binding	MBD2 DNA inh	LEDGF integ inh	SIAE primary	PRMT1 inh	TDP2 inh	SIAE confirm
COc1ccc(CCNC(=O)c2cccs2)cc1OC	4	-7	1	-1	4	4	.
C=CCN1C[C@H](COC(=O)c2ccc(C)c(C)c2)Oc2cccc(F)c2S1(=O)=O	-1	-1	6	-7	-1	-2	.
CC(C)CC(C(=O)Nc1cccc(O)c1)N1C(=O)c2ccccc2C1=O (stereo not drawn)	-2	-3	0	-1	-2	0	.
O=C(CSc1nnc(-c2cccnc2)n1C1CCCCC1)NC1CCCCCC1	-1	-5	6	8	-6	-2	.
COc1ccc(C/C(C)=N/NC(=O)c2cccnc2)cc1	-3	-2	1	18*	-1	5	1
Cn1c(=O)c(NCCc2ccccc2)c2c3c(cccc31)C(=O)c1ccccc1-2	-45	-8	0	170*	+	-1	160*
Cc1ccc(-n2c(C)cc(-c3csc(N)n3)c2C)cc1	0	1	8	9	18	1	.
C=CCOC(=O)N[C@H](c1cccc(OC)c1)[C@H](C)/C=C/CC(=O)OC	1	7	6	2	-3	0	.
O=C(Nc1ccc(F)cc1)Nc1cc(S(=O)(=O)N2CCOCC2)ccc1N1CCCC1	1	3	-3	20*	3	9	17*
Nc1ccc2nc(-c3ccccn3)[nH]c2c1	-5	-1	2	51*	-1	-6	9
Cc1ccc(S(=O)(=O)NCCCN(C)C)cc1	-5	-3	-2	19*	-1	5	0
COc1ccccc1NCCC(=O)OCC(=O)NCc1ccco1	0	1	2	27*	2	-1	4
O=C(CN1C(=O)/C(=C2/SC(=S)N(CCS(=O)(=O)O)C2=O)c2ccccc21)Nc1cccc(C(F)(F)F)c1	-3	2	7	22*	8	0	22*
COc1cccc(NC(=O)N2CCN(S(C)(=O)=O)CC2)c1	3	-4	-3	4	3	-5	.
Nc1ccc(C(=O)O)cc1[N+](=O)[O-]	4	4	-3	4	4	-1	.
O=C(Nc1ccccc1N1CCOCC1)c1cc(-c2ccncc2)nc2ccccc12	10	4	-4	22*	-2	10	2
CCOC(=O)C(O)(C1C(=O)CC(C)(C)CC1=O)C(F)(F)F (stereo not drawn)	1	-1	2	33*	0	0	19*
COCc1cccc(-c2csc(C(N)c3ccc(F)c(F)c3)n2)c1 (stereo not drawn)	2	8	2	5	-2	2	.
